Assay [1] addresses 5'-AMP-activated protein kinase catalytic subunit alpha-1 (Homo sapiens) (UniProt Q13131). As to the kind of experiment: Inhibition of AMPKa1 Lys1 labeling site in human A-375 cells at 5 uM by KiNativ Profiling analysis relative to control. The assay is classed as cell-based. A digest of the protocol: (§1)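 Live A375 melanoma cells were treated with compound at 5 or 0.5 μM, then lysed. The lysates were labeled with a lysine-reactive ATP or ADP-biotin probe. Kinase protection from probe labeling was measured by KiNativ.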

The target in assay [2] is Aurora kinase B (Homo sapiens) (UniProt Q96GD4). As to the kind of experiment: Inhibition of AurB ATP Loop labeling site in human A-375 cells at 5 uM by KiNativ Profiling analysis relative to control. The assay is classed as cell-based. The procedure, abridged: as §1
Assay [3] concerns the target T1, Aurora kinase C (Homo sapiens) (UniProt Q9UQB9).
T1 sequence (whole entry): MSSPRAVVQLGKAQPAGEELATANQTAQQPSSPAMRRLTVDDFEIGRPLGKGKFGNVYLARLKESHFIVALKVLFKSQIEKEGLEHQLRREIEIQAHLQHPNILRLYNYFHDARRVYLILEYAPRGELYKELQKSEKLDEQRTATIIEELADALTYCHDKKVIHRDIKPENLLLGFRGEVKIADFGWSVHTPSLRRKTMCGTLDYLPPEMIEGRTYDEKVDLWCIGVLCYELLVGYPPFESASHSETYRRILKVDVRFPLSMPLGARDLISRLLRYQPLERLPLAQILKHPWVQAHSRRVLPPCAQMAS
As to the kind of experiment: Inhibition of AurC ATP Loop labeling site in human A-375 cells at 5 uM by KiNativ Profiling analysis relative to control. The assay is classed as cell-based. The procedure, abridged:
as §1

Assay [4] addresses Cyclin-dependent kinase 8 (Homo sapiens) (UniProt P49336). The assay can be described thus: Inhibition of CDK8 Lys2 labeling site in human A-375 cells at 5 uM by KiNativ Profiling analysis relative to control. It is filed as cell-based. A digest of the protocol: (§2)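 Live A375 melanoma cells were treated with compound at 5 or 0.5 μM. The cells were then lysed, and the lysates were labeled with a lysine-reactive ATP or ADP-biotin acyl probe (KiNativ). Inhibition is the compound's protection of each kinase labeling-site peptide from probe labeling, relative to untreated control.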

The target in assay [5] is Serine/threonine-protein kinase Chk2 (Homo sapiens) (UniProt O96017). The assay can be described thus: Inhibition of CHK2 Lys1 labeling site in human A-375 cells at 5 uM by KiNativ Profiling analysis relative to control. The assay is classed as cell-based. The procedure, abridged: as §2
Assay [6] deals with Serine/threonine-protein kinase Nek7 (Homo sapiens) (UniProt Q8TDX7). As to the kind of experiment: Inhibition of NEK7 Lys2 labeling site in human A-375 cells at 5 uM by KiNativ Profiling analysis relative to control. The assay is classed as cell-based.
Assay [7] has the same target. The assay can be described thus: Inhibition of NEK7 Lys1 labeling site in human A-375 cells at 5 uM by KiNativ Profiling analysis relative to control. The assay is classed as cell-based.
For assay [8], the target named is T2, Mitogen-activated protein kinase 13 (Homo sapiens) (UniProt O15264).
T2 sequence (whole entry): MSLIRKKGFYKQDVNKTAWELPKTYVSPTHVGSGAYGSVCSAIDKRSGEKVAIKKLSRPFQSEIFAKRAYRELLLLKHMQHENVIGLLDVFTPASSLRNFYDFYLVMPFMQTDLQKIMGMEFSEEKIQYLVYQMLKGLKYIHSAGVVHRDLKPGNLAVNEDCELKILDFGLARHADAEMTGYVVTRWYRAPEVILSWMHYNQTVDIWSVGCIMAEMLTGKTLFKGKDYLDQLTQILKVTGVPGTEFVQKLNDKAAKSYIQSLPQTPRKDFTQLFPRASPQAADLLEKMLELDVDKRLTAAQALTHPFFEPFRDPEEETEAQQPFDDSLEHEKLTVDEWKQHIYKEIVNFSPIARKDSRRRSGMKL
As to the kind of experiment: Inhibition of p38 delta Lys2 labeling site in human A-375 cells at 5 uM by KiNativ Profiling analysis relative to control. The assay is classed as cell-based.

Assay [9] deals with Ribosomal protein S6 kinase alpha-3 (Homo sapiens) (UniProt P51812). The assay can be described thus: Inhibition of RSK2 domain2 Lys2 labeling site in human A-375 cells at 0.5 uM by KiNativ Profiling analysis relative to control. It is filed as cell-based. A digest of the protocol:
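Live A375 melanoma cells treated with compound at 5 or 0.5 μM, then lysed. Lysate kinases were labeled with a lysine-reactive ATP or ADP-biotin probe. Inhibition was read as protection of labeling sites from the probe.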

For assay [10], the target named is Serine/threonine-protein kinase Nek7 (Homo sapiens) (UniProt Q8TDX7). The assay can be described thus: Inhibition of NEK7 Lys2 labeling site in human A-375 cells at 0.05 uM by KiNativ Profiling analysis relative to control. It is filed as cell-based.
Assay [11] deals with T3, Serine/threonine-protein kinase Nek9 (Homo sapiens) (UniProt Q8TD19).
T3 sequence (whole entry): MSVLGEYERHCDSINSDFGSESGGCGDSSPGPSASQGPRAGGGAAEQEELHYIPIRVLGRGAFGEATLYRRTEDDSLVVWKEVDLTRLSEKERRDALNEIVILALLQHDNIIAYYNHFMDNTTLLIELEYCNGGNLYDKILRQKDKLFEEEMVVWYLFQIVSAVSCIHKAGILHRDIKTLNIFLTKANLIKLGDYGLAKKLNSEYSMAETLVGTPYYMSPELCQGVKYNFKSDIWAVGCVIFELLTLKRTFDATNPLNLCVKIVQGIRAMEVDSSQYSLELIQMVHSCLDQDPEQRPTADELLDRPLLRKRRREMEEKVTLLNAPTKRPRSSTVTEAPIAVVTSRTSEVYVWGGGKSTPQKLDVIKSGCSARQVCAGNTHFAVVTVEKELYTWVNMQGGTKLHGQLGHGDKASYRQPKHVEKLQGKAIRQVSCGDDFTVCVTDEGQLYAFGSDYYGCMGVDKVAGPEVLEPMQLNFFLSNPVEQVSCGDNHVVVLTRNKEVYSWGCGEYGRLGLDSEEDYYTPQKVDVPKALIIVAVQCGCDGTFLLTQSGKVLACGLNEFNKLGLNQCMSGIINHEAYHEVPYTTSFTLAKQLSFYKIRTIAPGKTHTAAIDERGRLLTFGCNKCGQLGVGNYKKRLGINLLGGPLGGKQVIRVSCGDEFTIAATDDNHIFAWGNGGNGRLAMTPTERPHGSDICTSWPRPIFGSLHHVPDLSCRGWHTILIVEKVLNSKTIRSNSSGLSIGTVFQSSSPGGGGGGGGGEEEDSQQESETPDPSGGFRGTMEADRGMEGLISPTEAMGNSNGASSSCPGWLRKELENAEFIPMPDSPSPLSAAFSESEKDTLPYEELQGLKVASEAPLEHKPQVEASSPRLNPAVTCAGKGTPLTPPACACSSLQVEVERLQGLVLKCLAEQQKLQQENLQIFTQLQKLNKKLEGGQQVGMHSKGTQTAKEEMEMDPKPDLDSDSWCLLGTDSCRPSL
The assay can be described thus: Inhibition of NEK9 Lys1 labeling site harbouring RTEDDSLVVWKEVDLTR in human A-375 cells at 0.05 uM by KiNativ Profiling analysis relative to control. The assay is classed as cell-based.

In assay [12] the target is 3-phosphoinositide-dependent protein kinase 1 (Homo sapiens) (UniProt O15530). The assay can be described thus: Inhibition of PDK1 Protein Kinase Domain in human A-375 cells at 0.5 uM by KiNativ Profiling analysis relative to control.
Assay [13] has as its target TRAF2 and NCK-interacting protein kinase (Homo sapiens) (UniProt Q9UKE5). The assay can be described thus: Inhibition of ZC2 Lys2 labeling site in human Huh-7 cell lysate at 1 uM by KiNativ Profiling analysis relative to control. It is filed as subcellular.

Sequence of Serine/threonine-protein kinase Nek7 (Homo sapiens) (Q8TDX7 whole entry, looked up): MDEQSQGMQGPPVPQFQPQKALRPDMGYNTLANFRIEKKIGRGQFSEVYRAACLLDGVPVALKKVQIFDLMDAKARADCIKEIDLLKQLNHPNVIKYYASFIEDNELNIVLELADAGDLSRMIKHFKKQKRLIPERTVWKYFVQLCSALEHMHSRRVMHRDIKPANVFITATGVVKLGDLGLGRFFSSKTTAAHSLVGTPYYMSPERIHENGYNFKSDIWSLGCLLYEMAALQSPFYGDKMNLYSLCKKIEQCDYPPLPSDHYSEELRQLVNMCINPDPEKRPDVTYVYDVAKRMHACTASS
Sequence of Serine/threonine-protein kinase Chk2 (Homo sapiens) (O96017 whole entry): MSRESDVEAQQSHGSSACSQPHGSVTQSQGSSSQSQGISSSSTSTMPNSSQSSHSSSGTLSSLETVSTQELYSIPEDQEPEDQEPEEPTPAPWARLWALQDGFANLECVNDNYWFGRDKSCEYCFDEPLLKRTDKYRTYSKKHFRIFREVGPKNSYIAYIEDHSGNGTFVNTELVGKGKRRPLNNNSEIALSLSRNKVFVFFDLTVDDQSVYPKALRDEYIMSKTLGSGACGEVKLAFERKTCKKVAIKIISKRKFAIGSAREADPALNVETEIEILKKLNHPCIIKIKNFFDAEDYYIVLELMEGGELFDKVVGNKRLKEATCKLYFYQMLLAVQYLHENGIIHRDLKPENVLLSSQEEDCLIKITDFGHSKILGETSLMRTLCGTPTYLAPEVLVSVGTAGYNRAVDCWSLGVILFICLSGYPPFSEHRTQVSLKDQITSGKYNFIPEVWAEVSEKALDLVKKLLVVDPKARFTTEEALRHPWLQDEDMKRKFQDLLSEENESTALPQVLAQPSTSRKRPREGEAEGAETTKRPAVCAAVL
Sequence of Aurora kinase B (Homo sapiens) (Q96GD4 whole entry): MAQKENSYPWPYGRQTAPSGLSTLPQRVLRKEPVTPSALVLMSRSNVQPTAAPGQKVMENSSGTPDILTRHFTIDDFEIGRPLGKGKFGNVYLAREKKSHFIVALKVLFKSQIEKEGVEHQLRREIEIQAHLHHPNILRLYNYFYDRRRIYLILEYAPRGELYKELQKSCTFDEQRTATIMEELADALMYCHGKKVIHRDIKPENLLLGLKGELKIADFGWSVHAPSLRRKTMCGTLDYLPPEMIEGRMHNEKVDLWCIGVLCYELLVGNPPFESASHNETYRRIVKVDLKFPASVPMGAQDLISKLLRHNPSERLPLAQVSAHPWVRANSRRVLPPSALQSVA
Sequence of 5'-AMP-activated protein kinase catalytic subunit alpha-1 (Homo sapiens) (Q13131 whole entry, looked up): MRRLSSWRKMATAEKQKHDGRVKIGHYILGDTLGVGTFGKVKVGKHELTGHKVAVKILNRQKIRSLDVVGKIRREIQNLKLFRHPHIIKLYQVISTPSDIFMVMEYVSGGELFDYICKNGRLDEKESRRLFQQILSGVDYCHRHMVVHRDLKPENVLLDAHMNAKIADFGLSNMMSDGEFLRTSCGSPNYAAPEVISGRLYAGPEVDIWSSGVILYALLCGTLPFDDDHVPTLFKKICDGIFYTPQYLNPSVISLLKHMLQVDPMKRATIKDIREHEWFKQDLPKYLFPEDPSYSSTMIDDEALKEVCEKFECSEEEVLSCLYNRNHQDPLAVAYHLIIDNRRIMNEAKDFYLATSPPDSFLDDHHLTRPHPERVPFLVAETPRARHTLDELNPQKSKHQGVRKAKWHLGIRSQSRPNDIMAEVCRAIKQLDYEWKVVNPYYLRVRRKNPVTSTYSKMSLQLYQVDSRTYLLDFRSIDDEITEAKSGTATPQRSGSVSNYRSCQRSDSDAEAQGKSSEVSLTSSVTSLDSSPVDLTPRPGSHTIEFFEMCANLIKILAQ
Sequence of TRAF2 and NCK-interacting protein kinase (Homo sapiens) (Q9UKE5 whole entry, looked up): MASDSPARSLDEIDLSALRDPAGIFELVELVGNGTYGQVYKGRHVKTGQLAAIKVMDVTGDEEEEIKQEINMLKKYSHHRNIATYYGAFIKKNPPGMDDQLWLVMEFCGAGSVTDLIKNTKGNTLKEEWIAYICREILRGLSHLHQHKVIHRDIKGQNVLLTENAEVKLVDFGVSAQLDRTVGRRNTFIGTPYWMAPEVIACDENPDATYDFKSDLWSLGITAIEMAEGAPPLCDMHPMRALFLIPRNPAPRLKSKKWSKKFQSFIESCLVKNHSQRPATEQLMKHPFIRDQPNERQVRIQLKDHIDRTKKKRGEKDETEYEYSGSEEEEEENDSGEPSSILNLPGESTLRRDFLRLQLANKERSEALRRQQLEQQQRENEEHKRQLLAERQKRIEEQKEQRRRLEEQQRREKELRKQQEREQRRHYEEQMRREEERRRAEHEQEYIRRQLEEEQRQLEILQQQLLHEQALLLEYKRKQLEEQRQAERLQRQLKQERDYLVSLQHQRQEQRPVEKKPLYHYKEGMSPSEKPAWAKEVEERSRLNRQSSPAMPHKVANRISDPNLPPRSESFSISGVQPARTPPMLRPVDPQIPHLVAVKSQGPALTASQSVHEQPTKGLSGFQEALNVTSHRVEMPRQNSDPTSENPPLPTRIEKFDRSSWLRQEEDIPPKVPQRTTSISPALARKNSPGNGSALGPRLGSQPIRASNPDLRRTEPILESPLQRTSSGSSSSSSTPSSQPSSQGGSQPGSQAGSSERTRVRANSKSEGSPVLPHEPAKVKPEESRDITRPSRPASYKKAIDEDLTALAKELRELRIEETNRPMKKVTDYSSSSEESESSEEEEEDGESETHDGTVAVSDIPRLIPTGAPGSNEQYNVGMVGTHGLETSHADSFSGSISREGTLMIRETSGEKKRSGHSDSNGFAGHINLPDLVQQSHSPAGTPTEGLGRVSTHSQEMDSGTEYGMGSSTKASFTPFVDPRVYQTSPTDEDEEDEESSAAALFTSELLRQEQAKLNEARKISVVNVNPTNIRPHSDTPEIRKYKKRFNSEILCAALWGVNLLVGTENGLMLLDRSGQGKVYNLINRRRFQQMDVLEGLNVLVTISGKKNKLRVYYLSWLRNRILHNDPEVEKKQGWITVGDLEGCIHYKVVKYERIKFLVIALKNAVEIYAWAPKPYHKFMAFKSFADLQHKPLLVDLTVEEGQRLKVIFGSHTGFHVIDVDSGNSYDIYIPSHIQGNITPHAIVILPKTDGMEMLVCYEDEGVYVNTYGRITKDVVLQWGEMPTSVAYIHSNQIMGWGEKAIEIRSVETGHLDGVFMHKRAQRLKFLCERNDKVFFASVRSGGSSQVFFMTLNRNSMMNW
Sequence of 3-phosphoinositide-dependent protein kinase 1 (Homo sapiens) (O15530 whole entry, looked up, the tested form may be a part): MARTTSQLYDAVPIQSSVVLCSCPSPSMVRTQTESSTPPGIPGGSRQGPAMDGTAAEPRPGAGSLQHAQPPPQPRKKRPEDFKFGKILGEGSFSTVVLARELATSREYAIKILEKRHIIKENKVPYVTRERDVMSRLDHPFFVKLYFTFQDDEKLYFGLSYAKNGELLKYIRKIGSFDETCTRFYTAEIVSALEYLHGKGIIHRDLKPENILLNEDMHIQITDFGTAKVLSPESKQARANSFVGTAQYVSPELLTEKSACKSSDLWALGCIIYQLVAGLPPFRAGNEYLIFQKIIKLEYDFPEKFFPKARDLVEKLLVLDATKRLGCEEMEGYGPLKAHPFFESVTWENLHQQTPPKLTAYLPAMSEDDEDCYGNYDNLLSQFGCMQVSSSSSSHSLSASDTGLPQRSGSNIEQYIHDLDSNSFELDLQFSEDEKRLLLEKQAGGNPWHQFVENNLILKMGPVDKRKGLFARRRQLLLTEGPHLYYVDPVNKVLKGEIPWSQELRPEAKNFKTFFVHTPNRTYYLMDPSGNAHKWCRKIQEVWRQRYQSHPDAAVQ
Sequence of Cyclin-dependent kinase 8 (Homo sapiens) (P49336 whole entry): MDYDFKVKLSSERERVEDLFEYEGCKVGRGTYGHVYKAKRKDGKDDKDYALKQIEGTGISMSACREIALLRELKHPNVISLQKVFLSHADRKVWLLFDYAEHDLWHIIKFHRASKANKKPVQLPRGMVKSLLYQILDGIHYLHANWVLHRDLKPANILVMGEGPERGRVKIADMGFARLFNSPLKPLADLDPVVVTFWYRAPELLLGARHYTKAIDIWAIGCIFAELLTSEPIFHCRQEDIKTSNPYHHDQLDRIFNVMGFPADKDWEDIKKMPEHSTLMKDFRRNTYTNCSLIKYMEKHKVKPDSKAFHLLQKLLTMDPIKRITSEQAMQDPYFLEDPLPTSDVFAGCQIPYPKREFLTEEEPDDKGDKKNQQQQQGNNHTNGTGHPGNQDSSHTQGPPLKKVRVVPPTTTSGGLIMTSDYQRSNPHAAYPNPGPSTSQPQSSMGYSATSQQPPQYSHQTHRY
Sequence of Ribosomal protein S6 kinase alpha-3 (Homo sapiens) (P51812 whole entry, the tested form may be a part): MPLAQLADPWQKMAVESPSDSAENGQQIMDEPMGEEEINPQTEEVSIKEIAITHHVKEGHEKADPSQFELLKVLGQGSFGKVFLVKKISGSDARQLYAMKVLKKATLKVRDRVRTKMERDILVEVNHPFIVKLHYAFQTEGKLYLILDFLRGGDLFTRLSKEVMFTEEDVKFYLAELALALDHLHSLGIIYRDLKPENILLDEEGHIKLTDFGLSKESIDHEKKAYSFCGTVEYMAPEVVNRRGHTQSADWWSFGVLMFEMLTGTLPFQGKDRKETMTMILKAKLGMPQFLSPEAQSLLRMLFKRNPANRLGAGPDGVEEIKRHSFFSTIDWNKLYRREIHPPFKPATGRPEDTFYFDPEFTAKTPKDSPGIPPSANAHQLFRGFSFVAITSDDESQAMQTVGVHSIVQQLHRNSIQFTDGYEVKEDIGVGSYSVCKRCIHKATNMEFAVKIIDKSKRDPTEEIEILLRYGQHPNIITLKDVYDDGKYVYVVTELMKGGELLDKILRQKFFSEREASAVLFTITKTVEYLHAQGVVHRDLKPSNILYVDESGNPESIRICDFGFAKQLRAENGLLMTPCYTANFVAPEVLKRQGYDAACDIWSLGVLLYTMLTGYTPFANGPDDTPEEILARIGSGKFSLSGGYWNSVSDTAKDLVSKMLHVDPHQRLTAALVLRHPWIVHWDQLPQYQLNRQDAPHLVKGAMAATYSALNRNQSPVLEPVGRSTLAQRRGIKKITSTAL

For `CCN1CCN(Cc2ccc(NC(=O)c3ccc(C)c(/C=C/c4cnc5[nH]ccc5c4OC)c3)cc2C(F)(F)F)CC1`, the inhibition in [1] was 37%; in assay [2] it was 48.5%; in [3], 48.5%; in assay [4], 16.9%; in [5] it was 11.5%; in [6], 3.1%. Besides, the inhibition is -1.8% in assay [7]; 52.7% in [8]; 6.2% in [9]; 5.8% in assay [10]; 18.8% in assay [11]; 4.4% in assay [12].

Turning to `CCN1CCN(Cc2ccc(NC(=O)c3ccc(C)c(Oc4ccnc5[nH]ccc45)c3)cc2C(F)(F)F)CC1`, the inhibition in assay [1] was 11.6%; in assay [2] it was 31.4%; in assay [3] it was 31.4%; in [4], 18%; in assay [5] it was 5.1%; in assay [6], 6.4%. In addition, the inhibition in [7] was 0.3%; in assay [8] it was greater than 94%; in assay [9] it was -0.1%; in [10] it was 10.6%; in [11], 1.8%; in [12] it was 15.4%.

In the case of `CNc1cc(Oc2cc(C(=O)Nc3cc(-n4cnc(C)c4)cc(C(F)(F)F)c3)ccc2C)ncn1`, in [13], the inhibition worked out at 24.1%.

In the case of `CNc1cc(Oc2cc(C(=O)Nc3cc(N4CCN(C)CC4)cc(C(F)(F)F)c3)ccc2C)ncn1`, in assay [13], the inhibition worked out at 2.7%.

For the origin of these results see ChEMBL document CHEMBL5696442, “Discovery of type II inhibitors of TGFβ-activated kinase 1 (TAK1) and mitogen-activated protein kinase kinase kinase kinase 2 (MAP4K2)” (J Med Chem, 2015).
